Many of the other results were omitted from the sample, so hits are more common in it than they were.
Fh CTSL1 inh – blocks F. hepatica cathepsin L1 in PFM18AAP counter-screen; 300,000 tested, 0.49% active; recombinant F. hepatica cathepsin L1, Z-Leu-Arg-MCA fluorescence; inhibition, % at 5.96 µM; AID 1906;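 active = inhibition above the mean of all tested compounds plus 3 SD, set per screening campaign, cut at about 17% in these data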;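 also: 0% = plate median of test compound wells and 100% = 1 µM Z-Phe-Ala-diazomethylketone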
CHOP inhibitor – CHOP inhibition in unfolded protein response | CHO-K1 CHOP-promoter luciferase, tunicamycin-induced, 15-18 h | inhibition, % at 10 µM | 220,000 tested, 3.8% active;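 active = compounds that reduced the stress-induced luciferase reporter signal by more than about 70% of percent inhibition, limit read from the data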;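 also: 0% = tunicamycin plus vehicle and 100% = wells without tunicamycin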
UPR XBP1 act – adaptive UPR (XBP1) activation | CHO-XBP1 luciferase reporter, IRE1-XBP1 UPR activation, luminescence; percent of tunicamycin response, DMSO as zero | activation, % at 20 µM | 330,000 tested, 0.33% active;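 active = versus positive control, 20 µM dose yields 30% or more activation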;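 also: 100% = tunicamycin at 10 µg/mL and 0% = DMSO only wells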
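Material: CHO cell line with stable XBP1 luciferase reporter; buffer or medium: F12 medium containing 10% fetal bovine serum; compound: single point, 20 µM final compound, 1% DMSO; incubation: 6 h treatment, 37 °C; measured by: glow luminescence from Steady-Glo reagent; evaluation: activation, % of tunicamycin; control set: tunicamycin high, DMSO low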
CHOP UPR activ – activators of apoptotic arm of unfolded protein response (CHOP); AID 449763; activation, % at 10 µM; 330,000 tested, 0.34% active; CHO-CHOP luciferase reporter, UPR activation, luminescence; percent of tunicamycin response over DMSO baseline;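 active = at 10 µM dose, activation of 40% or more, normalized to positive control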;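 also: 100% = tunicamycin at 10 µg/mL and 0% = DMSO alone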
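Dosing – one dose, 10 µM in 0.5% DMSO · System – CHO-CHOP cells, stable luciferase reporter of PERK-eIF2a-CHOP signalling · Input – 500 cells/well · Control set – tunicamycin 10 µg/mL final as positive, DMSO-only wells as negative · Timing – 6 h compound treatment, 37 °C · Measure – % activation vs tunicamycin · Technique – luminescence read with Steady-Glo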
UCH37 DUB inh – inhibitors of human deubiquitinating enzyme UCH37. 330,000 tested, 0.33% active. purified proteasome/UCH37, Ub-AMC cleavage fluorescence. inhibition, % (no concentration beside the values). AID 588478. Q9Y5K5;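 active = mean inhibition over replicate wells above about 20%, limit read from the data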;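 also: 0% = compound-free wells with enzyme and 100% = wells lacking proteasome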
Target sequence (Q9Y5K5 whole entry, looked up): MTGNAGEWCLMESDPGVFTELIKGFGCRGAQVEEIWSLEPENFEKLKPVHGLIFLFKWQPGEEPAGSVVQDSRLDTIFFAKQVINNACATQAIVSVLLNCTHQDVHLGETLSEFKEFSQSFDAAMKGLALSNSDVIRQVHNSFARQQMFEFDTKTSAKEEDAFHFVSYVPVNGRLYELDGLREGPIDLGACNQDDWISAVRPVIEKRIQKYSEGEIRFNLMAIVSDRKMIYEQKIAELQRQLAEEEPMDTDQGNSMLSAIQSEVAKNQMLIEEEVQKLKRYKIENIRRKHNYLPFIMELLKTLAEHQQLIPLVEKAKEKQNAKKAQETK
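Material: human UCH37 enzyme supplied as purified proteasome complex. Measure: % inhibition of Ub-AMC cleavage fluorescence. Medium: pH 7.4 Tris-HCl (50 mM) with ovalbumin, ATP-MgCl2, DTT. Times: 30 min preincubation with enzyme, 25 min cleavage at room temperature. Detection: AMC fluorescence intensity at 355/460 nm.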
The depositor's hits bear a star; / = no result given.

SMILES	Fh CTSL1 inh	CHOP inhibitor	UPR XBP1 act	CHOP UPR activ	UCH37 DUB inh
Cc1nn(-c2ccccc2)c(Cl)c1C=NNC(=O)c1nn(C)cc1[N+](=O)[O-]	/	/	/	/	4
COc1ccc(/C=N/n2cnc3c([nH]c4ccccc43)c2=O)cc1COc1ccccn1	26*	19	1	0	/
N#Cc1nc(-c2ccc(F)cc2)oc1NCc1ccco1	7	10	2	2	-19
CCOc1cc(C=NO)cc(Br)c1OCC(=O)NCc1ccccc1	/	/	/	/	6
CCOC(=O)/C(C#N)=C/c1c(Oc2cccc(C)c2)nc2c(C)cccn2c1=O	3	77*	1	0	-4
CCOc1cc(C=NNc2nc(N3CCCCC3)nc(N3CCCCC3)n2)ccc1OC(=O)c1ccco1	/	/	/	/	3
CCCCN(C(=O)CCCSc1nc2ccccc2[nH]1)c1c(N)n(Cc2ccccc2)c(=O)[nH]c1=O	0	/	-2	2	-1
O=C(NCCOc1ccccc1)c1ccccc1Cl	-9	/	-7	0	2
CC(=NNc1cccc([N+](=O)[O-])c1)c1cc2ccccc2o1	/	/	/	/	5
CCOc1ccc(NC(=O)c2sc(NC(C)=O)c(C(=O)OC)c2C)cc1	4	73*	7	-1	-37
CCn1ccnc1CN(C)Cc1cn(-c2cccc(C)c2)nc1-c1cccc(F)c1	1	9	-2	3	1
O=C(O)c1ccc(C=NNc2nnnn2-c2ccccc2)cc1	/	/	/	/	0
Cc1ccc(/C=C/C2=NN(C)C(=O)CC2)cc1	0	-1	-2	3	21*
Cc1ccc2c(c1)c(C)c(C)n2CC(O)Cn1nnc2ccccc21 (stereo unspecified)	2	84*	1	6	2
CCN(CC)c1cccc(OC2=NS(=O)(=O)c3ccccc32)c1	0	81*	0	-3	2
CC(Cn1nnc2ccccc21)=NOC(=O)c1c(F)cccc1F	/	/	/	/	3
O=C(c1ccc(CSc2nc3ccncc3[nH]2)cc1)N1CCN(c2cccc(Cl)c2)CC1	-2	83*	3	12	3
COc1ccc(-c2cc(CCCC(=O)N3CCN(c4ccc(OC)cc4)CC3)no2)cc1	0	95*	-3	-2	-3
CC1CCc2ccc(F)cc2N1S(=O)(=O)c1cccs1 (stereo unspecified)	-3	83*	0	-1	2
NNc1nc2c(-c3ccc(Cl)cc3)nnn2c2ccccc12	-2	91*	1	8	-20
Cc1ccc2c(c1)C(c1ccncc1)=NNC(c1ccc(C(C)C)cc1)=N2	/	98*	/	/	/
CCCc1ccc(OCc2ccc(C(=O)N3CCN(c4ccccn4)CC3)o2)c(OC)c1	1	79*	0	0	1
CN(C)C(=O)COC(=O)c1ccccc1Nc1ccc(SC(F)F)cc1	0	-12	4	4	-26
O=C(CCSc1ccc(Cl)cc1)c1ccco1	20*	/	24	33	2
Cc1ccccc1OCC(=O)N/N=C/c1cn(Cc2ccccc2)c2ccccc12	0	73*	-1	2	/
SMILES	Fh CTSL1 inh	CHOP inhibitor	UPR XBP1 act	CHOP UPR activ	UCH37 DUB inh
Cc1ccc(C(=O)N/C(=C\c2ccc(F)cc2)C(=O)NCc2ccncc2)cc1	1	3	0	0	-3
O=C(COC(=O)CSc1ccc([N+](=O)[O-])cc1)NCCc1ccccc1	-9	/	1	1	4
COc1ccc(C(C)=Nn2cnnc2)cc1	/	/	/	/	-2
CCOc1ccc(NC(=O)Nc2cccc(C(=O)O)c2)cc1	-3	93*	-8	-9	/
C=CCc1cccc(/C=N/NC(=O)c2ccccc2Br)c1O	2	26	3	0	/
CCC(=O)Nc1ccc(N2CCCCC2)c(C(=O)Nc2ccccc2C)c1	1	72*	-2	0	-4
Cc1cccc(C=NNC(=O)c2cc(-c3cccnc3)nc3c2c(C)nn3-c2ccccc2)c1	/	/	/	/	-264
COC(=O)C1=NN(c2cccc3ccccc23)C2C(=O)N(c3ccccc3OC)C(=O)C12 (stereo unspecified)	19*	15	0	0	5
COc1cccc2cc(C(N)=O)c(=NNC(=O)c3ccccc3)oc12	/	/	/	/	5
CCOC(=O)C1CCCN(CC(=O)Nc2c(C(=O)OC)[nH]c3ccc(Br)cc23)C1 (stereo unspecified)	4	77*	0	0	0
